Measurements from publication PMC8653574 (Bioorganic & medicinal chemistry letters, 2018).
Entries after “also recorded” stand apart in the source; their conditions may differ.

Tests used:
Format in all cases: cell-based, human
[1] = system: C4–2 cells; test: Acridine orange/ethidium bromide; conditions: 48 h incubation
Procedure, shortened: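 C4–2 cells were double-stained with acridine orange, which marks live and dead cells, and ethidium bromide, which marks dead cells only. Cell morphology was then examined to tell apoptosis from necrosis.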

[2] = system: PARP1 cleavage in C4–2 cells; test: PARP1 cleavage assay; conditions: C4–2 cells treated with compound
[3] = system: C4–2 cells; test: DNA ladder; conditions: 10 μM, 48 h
[4] = system: C4–2 cells; test: Wound healing; conditions: 12 h, 24 h and 48 h
Procedure, shortened: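 A scratch was made in a C4–2 monolayer. The wounded cells were incubated for a further 12, 24 and 48 h. Images were taken at the start and at each interval to assess migration.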

[5] = system: reactive oxygen species (ROS) in C4–2 cells; test: ROS accumulation by DCFDA staining; conditions: 10 μM, 48 h
Procedure, shortened: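 C4–2 cells were left untreated or exposed for 48 h to test compound at 10 μM or H2O2 at 10 μM as positive control. Intracellular ROS was stained with DCFDA and quantified.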

Compound | AO/EB staining: mode of cell death [1] | PARP1 cleavage (cleaved PARP level) [2] | DNA ladder formation [3] | inhibition of cell migration [4] | ROS level (DCFDA staining) [5]
COc1ccc2c(C3CC(c4ccncc4)=NO3)c[nH]c2c1 (stereo not drawn) [6c] | triggered apoptosis | induced apoptosis | triggered the formation of DNA ladder | potently inhibit C4–2 cell migration; also recorded: strong anti-cell motility property | 
Cc1c(C2CC(c3ccncc3)=NO2)c2ccccc2n1Cc1ccc(Cl)cc1 (stereo not drawn) [6i] | triggered apoptosis | induced apoptosis | triggered the formation of DNA ladder | potently inhibit C4–2 cell migration; also recorded: strong anti-cell motility property | 
H2O2 |  |  |  |  | high DCFDA staining
